Assay results published in ChEMBL document CHEMBL1137681, “Design, synthesis and characterization of N9/N7-substituted 6-aminopurines as VEGF-R and EGF-R inhibitors” (Eur J Med Chem, 2009).
The source made the active and inactive calls. The calls are words filed in the database; no cut-off is given here.

How the values were obtained:
[1] = molecular target: Receptor tyrosine-protein kinase erbB-2 (Homo sapiens, UniProt P04626); test: Inhibition of ERBB2
Procedure, shortened: (§1)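 Buffer: HEPES-NaOH pH 7.5, Mg2+/Mn2+, vanadate, DTT, PEG20000, 1% DMSO. Incubated 30 °C for 80 min, stopped with 2% H3PO4, washed, and scintillation-counted. IC50 from 10 concentrations in singlicate.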

[2] = molecular target: Vascular endothelial growth factor receptor 2 (Homo sapiens, UniProt P35968); test: Inhibition of VEGFR2
[3] = molecular target: T1, Serine/threonine-protein kinase PLK4 (Homo sapiens) (UniProt O00444); test: Inhibition of SAK up to 100 uM
T1 sequence (whole entry): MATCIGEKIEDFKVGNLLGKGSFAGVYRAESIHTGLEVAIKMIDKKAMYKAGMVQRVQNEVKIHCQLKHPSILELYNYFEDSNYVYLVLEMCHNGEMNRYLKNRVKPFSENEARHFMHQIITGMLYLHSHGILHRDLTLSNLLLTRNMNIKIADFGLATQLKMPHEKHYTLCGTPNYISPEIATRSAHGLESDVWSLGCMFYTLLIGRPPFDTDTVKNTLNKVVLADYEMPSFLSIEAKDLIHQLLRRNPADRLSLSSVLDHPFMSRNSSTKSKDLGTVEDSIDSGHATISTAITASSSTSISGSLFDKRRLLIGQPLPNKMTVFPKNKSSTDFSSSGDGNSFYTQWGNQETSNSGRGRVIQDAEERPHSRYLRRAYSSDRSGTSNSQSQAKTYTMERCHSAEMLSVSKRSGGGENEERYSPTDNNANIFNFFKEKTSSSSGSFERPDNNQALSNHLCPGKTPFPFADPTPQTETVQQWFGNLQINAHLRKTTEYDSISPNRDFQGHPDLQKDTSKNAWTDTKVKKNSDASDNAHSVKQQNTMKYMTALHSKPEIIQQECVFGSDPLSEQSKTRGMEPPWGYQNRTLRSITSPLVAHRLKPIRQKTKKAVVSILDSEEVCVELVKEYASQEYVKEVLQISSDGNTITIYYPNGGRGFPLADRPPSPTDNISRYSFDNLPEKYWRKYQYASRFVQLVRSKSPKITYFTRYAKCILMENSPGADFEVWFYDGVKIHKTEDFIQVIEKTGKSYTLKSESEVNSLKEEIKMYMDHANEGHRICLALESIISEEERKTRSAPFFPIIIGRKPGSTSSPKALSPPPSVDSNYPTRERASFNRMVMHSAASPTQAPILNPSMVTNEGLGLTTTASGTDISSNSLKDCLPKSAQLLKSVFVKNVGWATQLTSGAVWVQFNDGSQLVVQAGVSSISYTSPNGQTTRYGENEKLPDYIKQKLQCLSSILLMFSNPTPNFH

[4] = molecular target: Cyclin-dependent kinase 2 (Homo sapiens) (UniProt P24941); test: Inhibition of CDK2/cyclin A up to 100 uM
Procedure, shortened: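 Buffer was HEPES-NaOH pH 7.5 with MgCl2/MnCl2, vanadate, DTT, PEG20000 and 1% DMSO. Run 80 min at 30 °C, H3PO4 stop, NaCl wash, scintillation read-out. IC50 from 10 concentrations, singlicate.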

[5] = molecular target: Proto-oncogene tyrosine-protein kinase Src (Homo sapiens, UniProt P12931); test: Inhibition of SRC
Sequence of Proto-oncogene tyrosine-protein kinase Src (P12931 2-536 limits assumed): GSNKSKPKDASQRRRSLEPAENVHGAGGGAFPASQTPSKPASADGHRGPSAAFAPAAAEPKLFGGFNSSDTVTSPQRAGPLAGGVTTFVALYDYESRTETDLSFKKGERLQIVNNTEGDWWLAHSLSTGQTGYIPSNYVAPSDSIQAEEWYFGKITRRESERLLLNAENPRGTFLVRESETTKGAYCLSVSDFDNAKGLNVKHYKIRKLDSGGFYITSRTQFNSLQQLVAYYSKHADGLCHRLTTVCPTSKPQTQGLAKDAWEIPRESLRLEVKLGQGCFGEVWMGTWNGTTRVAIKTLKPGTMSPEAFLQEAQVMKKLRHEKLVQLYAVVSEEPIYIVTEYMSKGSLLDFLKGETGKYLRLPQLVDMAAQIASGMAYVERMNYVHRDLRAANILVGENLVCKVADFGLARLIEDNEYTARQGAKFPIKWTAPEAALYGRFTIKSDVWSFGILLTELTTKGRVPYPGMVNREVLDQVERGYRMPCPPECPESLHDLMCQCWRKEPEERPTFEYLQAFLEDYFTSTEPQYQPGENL

[6] = molecular target: Aurora kinase B (Homo sapiens, UniProt Q96GD4); test: Inhibition of Aurora B
Procedure, shortened: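 Buffer was HEPES-NaOH pH 7.5 with MgCl2, MnCl2, vanadate, DTT, PEG20000 and 1% DMSO. Run 80 min at 30 °C, quenched with 2% H3PO4, NaCl-washed, then scintillation-counted. IC50 fitted from 10 concentrations tested once each.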

[7] = molecular target: Casein kinase II subunit alpha (Homo sapiens) (UniProt P68400); test: Inhibition of CK2alpha1
Procedure, shortened: (§2)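 Run in HEPES-NaOH pH 7.5 with MgCl2, MnCl2, orthovanadate, DTT, PEG20000 and 1% DMSO at 30 °C for 80 min. IC50 from 10 concentrations, singlicate.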

[8] = molecular target: RAC-alpha serine/threonine-protein kinase (Homo sapiens) (UniProt P31749); test: Inhibition of AKT1 up to 100 uM
Procedure, shortened: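 Radiometric kinase assay with recombinant AKT1 (50–400 ng) and GSK3(14-27) peptide substrate. Incubated 80 min at 30 °C, stopped with 2% H3PO4, washed with 0.9% NaCl. IC50 from 10 concentrations in singlicate.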

[9] = molecular target: Receptor-type tyrosine-protein kinase FLT3 (Homo sapiens) (UniProt P36888); test: Inhibition of FLT3 up to 100 uM
[10] = molecular target: Hepatocyte growth factor receptor (Homo sapiens) (UniProt P08581); test: Inhibition of MET up to 100 uM
Sequence of Hepatocyte growth factor receptor (Homo sapiens) (P08581 whole entry): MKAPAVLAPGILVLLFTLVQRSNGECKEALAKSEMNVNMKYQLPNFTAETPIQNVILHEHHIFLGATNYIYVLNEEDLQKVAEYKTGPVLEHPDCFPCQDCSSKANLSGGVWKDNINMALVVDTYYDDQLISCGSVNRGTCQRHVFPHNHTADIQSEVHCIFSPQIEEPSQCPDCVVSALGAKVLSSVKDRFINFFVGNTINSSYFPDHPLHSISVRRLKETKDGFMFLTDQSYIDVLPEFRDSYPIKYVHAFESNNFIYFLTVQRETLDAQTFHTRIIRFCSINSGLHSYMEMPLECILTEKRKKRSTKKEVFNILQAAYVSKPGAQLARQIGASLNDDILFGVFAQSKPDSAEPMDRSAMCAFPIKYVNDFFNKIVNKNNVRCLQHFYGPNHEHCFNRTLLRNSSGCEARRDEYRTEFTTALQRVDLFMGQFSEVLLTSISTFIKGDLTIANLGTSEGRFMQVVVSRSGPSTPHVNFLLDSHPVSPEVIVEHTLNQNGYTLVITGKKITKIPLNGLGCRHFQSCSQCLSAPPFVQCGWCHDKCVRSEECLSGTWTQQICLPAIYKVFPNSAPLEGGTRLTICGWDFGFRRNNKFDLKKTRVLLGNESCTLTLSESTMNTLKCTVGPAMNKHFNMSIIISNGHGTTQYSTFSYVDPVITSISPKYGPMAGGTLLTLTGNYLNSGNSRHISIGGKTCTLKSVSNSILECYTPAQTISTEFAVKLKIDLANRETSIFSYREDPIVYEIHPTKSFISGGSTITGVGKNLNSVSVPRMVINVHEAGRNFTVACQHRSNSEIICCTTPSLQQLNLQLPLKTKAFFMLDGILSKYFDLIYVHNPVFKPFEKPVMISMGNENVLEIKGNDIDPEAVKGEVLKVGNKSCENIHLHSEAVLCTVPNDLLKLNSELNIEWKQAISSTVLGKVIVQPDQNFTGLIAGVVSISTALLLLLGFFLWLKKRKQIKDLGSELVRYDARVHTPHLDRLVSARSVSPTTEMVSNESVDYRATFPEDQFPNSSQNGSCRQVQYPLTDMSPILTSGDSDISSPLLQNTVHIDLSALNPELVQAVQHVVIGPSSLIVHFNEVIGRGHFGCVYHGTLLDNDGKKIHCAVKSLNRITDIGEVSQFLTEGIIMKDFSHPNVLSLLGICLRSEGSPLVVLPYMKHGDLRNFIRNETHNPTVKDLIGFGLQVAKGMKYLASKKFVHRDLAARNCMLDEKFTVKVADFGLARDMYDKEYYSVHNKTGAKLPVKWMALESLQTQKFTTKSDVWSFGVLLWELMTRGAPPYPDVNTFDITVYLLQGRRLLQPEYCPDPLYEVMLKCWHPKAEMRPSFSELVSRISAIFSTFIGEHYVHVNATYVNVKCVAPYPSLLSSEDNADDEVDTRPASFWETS

[11] = molecular target: Platelet-derived growth factor receptor beta (Homo sapiens) (UniProt P09619); test: Inhibition of PDGFRbeta up to 100 uM
[12] = molecular target: T2, NUAK family SNF1-like kinase 1 (Homo sapiens) (UniProt O60285); test: Inhibition of ARK5 up to 100 uM
T2 sequence (whole entry): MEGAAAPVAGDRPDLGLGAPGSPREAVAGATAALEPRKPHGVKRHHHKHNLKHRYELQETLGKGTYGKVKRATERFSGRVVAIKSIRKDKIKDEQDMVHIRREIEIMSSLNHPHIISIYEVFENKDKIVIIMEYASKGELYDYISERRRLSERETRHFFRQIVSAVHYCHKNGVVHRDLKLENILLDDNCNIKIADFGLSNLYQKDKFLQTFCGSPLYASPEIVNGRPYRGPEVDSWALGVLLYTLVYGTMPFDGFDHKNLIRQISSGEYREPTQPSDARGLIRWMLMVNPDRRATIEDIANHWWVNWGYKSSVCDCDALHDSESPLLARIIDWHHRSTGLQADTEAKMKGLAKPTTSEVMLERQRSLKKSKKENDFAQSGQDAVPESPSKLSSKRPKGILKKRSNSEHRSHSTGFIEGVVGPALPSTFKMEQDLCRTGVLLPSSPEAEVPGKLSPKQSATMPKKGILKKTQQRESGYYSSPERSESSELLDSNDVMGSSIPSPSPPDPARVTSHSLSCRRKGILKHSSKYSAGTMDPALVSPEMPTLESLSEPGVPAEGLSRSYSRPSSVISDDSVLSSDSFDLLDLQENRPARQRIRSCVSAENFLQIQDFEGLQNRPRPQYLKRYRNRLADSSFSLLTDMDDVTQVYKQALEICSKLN

[13] = molecular target: Focal adhesion kinase 1 (Homo sapiens) (UniProt Q05397); test: Inhibition of FAK up to 100 uM; procedure, shortened: as §1
Sequence of Focal adhesion kinase 1 (Homo sapiens) (Q05397 2-1052 limits assumed): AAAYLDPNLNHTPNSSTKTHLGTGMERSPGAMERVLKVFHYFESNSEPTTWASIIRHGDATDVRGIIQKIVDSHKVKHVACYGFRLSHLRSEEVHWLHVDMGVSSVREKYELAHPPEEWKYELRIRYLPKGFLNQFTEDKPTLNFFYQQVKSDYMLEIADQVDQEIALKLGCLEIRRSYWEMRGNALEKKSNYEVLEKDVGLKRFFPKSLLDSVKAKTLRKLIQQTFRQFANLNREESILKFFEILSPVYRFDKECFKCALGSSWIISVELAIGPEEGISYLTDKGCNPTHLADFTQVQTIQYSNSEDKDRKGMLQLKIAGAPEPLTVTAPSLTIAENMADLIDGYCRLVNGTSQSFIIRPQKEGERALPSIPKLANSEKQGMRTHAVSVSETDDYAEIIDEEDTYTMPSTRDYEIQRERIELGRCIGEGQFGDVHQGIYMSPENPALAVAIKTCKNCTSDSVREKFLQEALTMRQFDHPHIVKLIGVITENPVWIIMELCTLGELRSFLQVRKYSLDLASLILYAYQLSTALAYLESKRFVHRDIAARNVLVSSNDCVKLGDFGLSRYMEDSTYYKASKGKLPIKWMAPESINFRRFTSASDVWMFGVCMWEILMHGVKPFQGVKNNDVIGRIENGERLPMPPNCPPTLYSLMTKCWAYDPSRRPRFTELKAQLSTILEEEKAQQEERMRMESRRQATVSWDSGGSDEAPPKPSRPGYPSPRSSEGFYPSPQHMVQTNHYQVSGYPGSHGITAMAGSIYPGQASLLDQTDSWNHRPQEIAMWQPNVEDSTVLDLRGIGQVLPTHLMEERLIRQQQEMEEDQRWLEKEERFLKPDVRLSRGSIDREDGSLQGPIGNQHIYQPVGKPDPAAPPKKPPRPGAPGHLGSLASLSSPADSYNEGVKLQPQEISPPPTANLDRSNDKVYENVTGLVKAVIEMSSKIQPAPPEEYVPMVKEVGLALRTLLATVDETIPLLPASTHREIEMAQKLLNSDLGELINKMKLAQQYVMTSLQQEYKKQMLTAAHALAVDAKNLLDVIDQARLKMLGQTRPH

[14] = molecular target: Angiopoietin-1 receptor (Homo sapiens, UniProt Q02763); test: Inhibition of TIE2
[15] = molecular target: Serine/threonine-protein kinase PLK1 (Homo sapiens) (UniProt P53350); test: Inhibition of PLK1 up to 100 uM; procedure, shortened: as §2
Sequence of Serine/threonine-protein kinase PLK1 (Homo sapiens) (P53350 whole entry): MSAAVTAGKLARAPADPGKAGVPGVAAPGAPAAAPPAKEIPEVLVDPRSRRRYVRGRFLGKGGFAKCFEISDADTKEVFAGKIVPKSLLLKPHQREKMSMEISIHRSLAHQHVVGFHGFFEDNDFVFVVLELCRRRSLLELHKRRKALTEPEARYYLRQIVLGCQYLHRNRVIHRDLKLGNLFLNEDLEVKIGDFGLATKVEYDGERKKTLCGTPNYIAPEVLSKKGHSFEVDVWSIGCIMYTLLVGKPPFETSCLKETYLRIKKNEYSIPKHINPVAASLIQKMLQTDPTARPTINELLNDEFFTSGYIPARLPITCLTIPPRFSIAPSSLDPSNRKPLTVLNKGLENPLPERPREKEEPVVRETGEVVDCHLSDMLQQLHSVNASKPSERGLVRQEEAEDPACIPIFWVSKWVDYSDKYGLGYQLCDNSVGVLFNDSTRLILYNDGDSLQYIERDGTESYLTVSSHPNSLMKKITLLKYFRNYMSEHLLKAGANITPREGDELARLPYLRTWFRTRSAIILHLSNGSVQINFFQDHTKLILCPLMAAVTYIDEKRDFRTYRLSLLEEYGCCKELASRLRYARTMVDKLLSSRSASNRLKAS

[16] = molecular target: Epidermal growth factor receptor (Homo sapiens, UniProt P00533); test: Inhibition of EGFR
Sequence of Epidermal growth factor receptor (P00533 whole entry): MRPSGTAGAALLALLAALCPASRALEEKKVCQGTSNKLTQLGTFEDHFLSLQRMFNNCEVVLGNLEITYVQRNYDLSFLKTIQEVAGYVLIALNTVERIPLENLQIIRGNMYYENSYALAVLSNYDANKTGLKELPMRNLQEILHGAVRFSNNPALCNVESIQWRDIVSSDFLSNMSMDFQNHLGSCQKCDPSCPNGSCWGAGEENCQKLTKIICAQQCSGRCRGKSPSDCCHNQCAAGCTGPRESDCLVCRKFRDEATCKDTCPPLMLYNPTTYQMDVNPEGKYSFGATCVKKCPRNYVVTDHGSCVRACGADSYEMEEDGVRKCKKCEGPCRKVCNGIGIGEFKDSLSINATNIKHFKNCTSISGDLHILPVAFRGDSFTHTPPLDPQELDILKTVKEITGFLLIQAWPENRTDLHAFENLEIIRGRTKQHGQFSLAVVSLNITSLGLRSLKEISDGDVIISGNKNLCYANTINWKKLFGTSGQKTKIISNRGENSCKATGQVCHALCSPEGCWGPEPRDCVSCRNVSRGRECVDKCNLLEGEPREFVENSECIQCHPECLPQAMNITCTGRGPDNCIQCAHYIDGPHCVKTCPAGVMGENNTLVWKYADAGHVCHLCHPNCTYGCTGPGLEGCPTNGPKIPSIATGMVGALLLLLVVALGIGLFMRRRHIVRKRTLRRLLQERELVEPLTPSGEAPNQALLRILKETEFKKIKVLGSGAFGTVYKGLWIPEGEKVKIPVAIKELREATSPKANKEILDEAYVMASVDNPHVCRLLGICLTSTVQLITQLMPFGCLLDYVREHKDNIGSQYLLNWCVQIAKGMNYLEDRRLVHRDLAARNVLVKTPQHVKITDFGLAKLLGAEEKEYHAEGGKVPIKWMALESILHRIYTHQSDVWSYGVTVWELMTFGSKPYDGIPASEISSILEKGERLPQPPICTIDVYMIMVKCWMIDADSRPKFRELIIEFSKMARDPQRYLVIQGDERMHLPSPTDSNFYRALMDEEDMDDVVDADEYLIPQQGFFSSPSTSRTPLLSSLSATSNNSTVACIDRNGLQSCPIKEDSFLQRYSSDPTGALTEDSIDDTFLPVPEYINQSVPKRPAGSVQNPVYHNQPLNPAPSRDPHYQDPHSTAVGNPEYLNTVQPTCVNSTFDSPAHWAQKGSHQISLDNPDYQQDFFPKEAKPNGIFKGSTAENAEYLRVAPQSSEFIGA

[17] = molecular target: Vascular endothelial growth factor receptor 3 (Homo sapiens, UniProt P35916); test: Inhibition of VEGFR3

Row | SMILES | inhibition [1] | inhibition [2] | inhibition [3] | inhibition [4] | inhibition [5] | inhibition [6] | inhibition [7] | inhibition [8] | inhibition [9] | inhibition [10] | inhibition [11] | inhibition [12] | inhibition [13] | inhibition [14] | inhibition [15] | inhibition [16] | inhibition [17] | IC50 [16] | IC50 [2] | other results
1 | Nc1ncnc2ncn(CC(=O)c3ccccc3)c12 | inactive | inactive | inactive | inactive | inactive | inactive | inactive | inactive | inactive | inactive | inactive | inactive | inactive | inactive | inactive | – | – | – | – | –
2 | CN(C)c1ncnc2c1ncn2CC(=O)c1c[nH]c2ccccc12 | inactive | inactive | inactive | inactive | inactive | inactive | inactive | inactive | inactive | inactive | inactive | inactive | inactive | inactive | inactive | inactive | inactive | – | – | –
3 | Nc1ncnc2c1ncn2CC(=O)c1ccccn1 | inactive | inactive | inactive | inactive | inactive | inactive | inactive | inactive | inactive | inactive | inactive | inactive | inactive | inactive | inactive | – | inactive | 89 µM | – | –
4 | Nc1ncnc2c1ncn2CC(=O)c1c[nH]c2ccccc12 | – | – | inactive | inactive | inactive | – | inactive | inactive | inactive | inactive | inactive | inactive | inactive | – | inactive | – | inactive | 35 µM | 81 µM | IC50 [1]: 95 µM; IC50 [6]: 69 µM; IC50 [14]: 85 µM
5 | COc1ncnc2ncn(CC(=O)c3ccccc3)c12 | inactive | inactive | inactive | inactive | inactive | inactive | inactive | inactive | inactive | inactive | inactive | inactive | inactive | inactive | inactive | inactive | inactive | – | – | –
6 | Nc1ncnc2c1ncn2CC(=O)c1cccnc1 | inactive | – | inactive | inactive | – | inactive | inactive | inactive | inactive | inactive | inactive | inactive | inactive | inactive | inactive | – | inactive | 93 µM | 58 µM | IC50 [5]: 75 µM
7 | COc1ncnc2c1ncn2CC(=O)c1ccccc1 | inactive | – | inactive | inactive | inactive | inactive | inactive | inactive | inactive | inactive | inactive | inactive | inactive | inactive | inactive | inactive | – | – | 25 µM | IC50 [17]: 45 µM
8 | Nc1ncnc2c1ncn2CC(=O)c1ccccc1 | – | – | inactive | inactive | – | inactive | inactive | inactive | inactive | inactive | inactive | inactive | inactive | – | inactive | – | inactive | 75 µM | – | –
9 | Nc1ncnc2ncn(CC(=O)c3c[nH]c4ccccc34)c12 | inactive | – | inactive | inactive | – | inactive | inactive | inactive | inactive | inactive | inactive | inactive | inactive | – | inactive | – | inactive | – | 30 µM | IC50 [14]: 95 µM
